According to ChEMBL document CHEMBL1133473, “Synthesis and antiviral activity of 4-benzyl pyridinone derivatives as potent and selective non-nucleoside human immunodeficiency virus type 1 reverse transcriptase inhibitors” (J Med Chem, 2000):
“And” between values parts separate entries of the source, which are not always exact repeats. Equal values may be shown once.

Assays:
CEM-SS [1] = experiment: Tested for inhibitory concentration on HIV-I Lai wild type in CEM-SS cell line; assay type: functional, cell-based; details: Homo sapiens
Procedure, shortened: (§1)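 CEM-SS lymphocytic cells infected with 100 TCID50 of HIV-1 LAI, or of the nevirapine-resistant N119 strain carrying an RT codon 181 mutation. Virus adsorbed 30 min, unbound virus removed by two washes, then cells cultured 5 days with serial compound dilutions. Read-out: RT activity of particles released into the supernatant. IC50 from a computer median effect plot of dose-effect data.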

CEM-SS [2] = experiment: Tested for cytotoxic concentration on HIV-I Lai wild type in CEM-SS cell line; assay type: functional; details: Homo sapiens
Procedure, shortened: (§2)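 CEM-SS cells, uninfected, cultured 5 days with compound. Compounds were taken from a DMSO solution at 10^-2 M (10^-3 M or lower if insoluble), diluted 1:100 in medium, then serially diluted in medium.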

[3] = test system: Human immunodeficiency virus 1; experiment: Selectivity index is the ratio of CC50 to IC50; assay type: functional
[4] = test system: Human immunodeficiency virus 1; experiment: Inhibitory concentration against HIV-1 Bal/Mono; assay type: functional, organism-based
Procedure, shortened: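 Macrophage-tropic HIV-1 Bal in monocyte-derived macrophages kept serum-free in AIM V medium with 100 U/mL GM-CSF. Virus output measured as supernatant particle-associated RT activity.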

[5] = Cytotoxicity against PBMC cells infected with HIV-2 D 194; assay type: functional; details: Human immunodeficiency virus 2, PBMC
[6] = test system: Human immunodeficiency virus 1; experiment: Tested for inhibitory concentration on HIV-I nevirapine resistant strain.; assay type: functional, organism-based; procedure, shortened: as §1
[7] = test system: Human immunodeficiency virus 1; experiment: (§3) Selectivity index is the ratio of CC50 to IC50 against HIV-1 nevirapine resistant strain; assay type: functional
[8] = test system: Human immunodeficiency virus 1; experiment: Tested for cytotoxic concentration on HIV-I nevirapine resistant strain.; assay type: functional; procedure, shortened: as §2
[9] = biological target: Human immunodeficiency virus type 1 reverse transcriptase (Human immunodeficiency virus 1, UniProt Q72547); experiment: Tested for inhibitory concentration on HIV-1 Reverse transcriptase in the presence of poly(c)-oligo-(dG)
Procedure, shortened: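 Recombinant HIV-1 RT purified from yeast, 20-50 nM. Reaction at 37 °C for 10 min in 50 mM Tris-HCl pH 8.0, 5 mM MgCl2, 4 mM DTT, 80 mM KCl, BSA, 0.48 A260 units/mL poly(C)-oligo(dG) (5:1), 2 µM dGTP plus [3H]dGTP. Stopped with cold 10% TCA plus 0.1 M pyrophosphate; precipitates filtered, scintillation counted. Compounds dissolved in DMSO.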

[10] = test system: Human immunodeficiency virus 1; experiment: Inhibitory concentration against HIV-1 AZTres.; assay type: functional, organism-based
Procedure, shortened: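 AZT-resistant HIV-1 isolate A018 G910-6 tested in cell culture; virus production measured as RT activity of particles released into the culture supernatant.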

[11] = Cytotoxicity against Macrophages infected with HIV-1 Bal/Mono; assay type: functional; details: Human immunodeficiency virus 1
MT4 [12] = experiment: Cytotoxicity against MT-4 cells infected with HIV-1 IIIB strain; assay type: functional; details: Homo sapiens
MT4 [13] = experiment: Cytotoxicity against MT-4 cells infected with HIV-1 AZTres; assay type: functional; details: Homo sapiens
[14] = Inhibitory concentration against HIV-2 D 194; assay type: functional
Procedure, shortened: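 Cell-based antiviral assay against this HIV-2 isolate. Compounds were dissolved in DMSO as 10^-2 M stocks, or 10^-3 M or lower when insoluble, diluted 1% in culture medium, then serially diluted in medium. Virus production was read as reverse transcriptase activity of particles released into the culture supernatant. IC50 was taken from a median-effect plot of the dose-effect data.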

[15] = Cytotoxicity against PBMC cells infected with HIV-1 IIIB strain; assay type: functional; details: Human immunodeficiency virus 1, PBMC
[16] = as §3; assay type: functional
[17] = test system: Human immunodeficiency virus 1; experiment: Inhibitory concentration against HIV-1 IIIB strain; assay type: functional, organism-based
Procedure, shortened: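 MT4 cells infected with HIV-1 IIIB; antiviral effect read as protection from virus-induced cytopathogenicity by MTT. Compounds taken from DMSO stock, diluted in culture medium.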

CCc1c(C)nc(OC)c2c1C(c1cc(C)cc(C)c1)OC(C(C)(C)C)=N2 (stereo unspecified)
IC50 (CEM-SS [1]): > 10 µM
CC50 (CEM-SS [2]): > 10 µM

CCc1c(C)nc(O)c(NC(=O)C(C)(C)C)c1C(C)(O)c1cc(C)cc(C)c1 (stereo unspecified)
SI [3]: >8
IC50 (CEM-SS [1]): 12 µM
CC50 (CEM-SS [2]): > 100 µM

Cc1cc(C)cc(Sc2c(C)cnc(O)c2NC=O)c1
SI [3]: >15
IC50 (CEM-SS [1]): 6.6 µM

CCc1c(C)[nH]c(=O)c(NC=O)c1Cc1cc(C)cc(C)c1
IC50 [4]: 0.021 µM
CC50 [5]: > 10 µM
IC50 [6]: 2.9 µM
SI [7]: >3
CC50 [8]: > 10 µM
IC50 [9]: 0.2 µM
SI [3]: >3333
IC50 [10]: 0.071 µM
IC50 (CEM-SS [1]): 0.003 µM
CC50 [11]: > 10 µM
CC50 (MT4 [12]): > 10 µM
CC50 (CEM-SS [2]): > 10 µM
CC50 (MT4 [13]): > 10 µM
IC50 [14]: > 10 µM
CC50 [15]: > 10 µM

CCc1c(C)[nH]c(=O)c(NC(C)=O)c1Cc1cc(C)cc(C)c1
IC50 [4]: 0.2 µM
CC50 [5]: > 10 µM
IC50 [6]: > 10 µM
CC50 [8]: > 10 µM
SI [3]: >100
IC50 [10]: 0.44 µM
IC50 (CEM-SS [1]): 0.1 µM
CC50 [11]: > 10 µM
CC50 (MT4 [12]): > 10 µM
CC50 (CEM-SS [2]): > 10 µM
CC50 (MT4 [13]): > 10 µM
IC50 [14]: > 10 µM
CC50 [15]: > 10 µM

CCOCn1c(Cc2cc(C)cc(C)c2)c(C(C)C)c(=O)[nH]c1=O
SI [3]: 72000
IC50 (CEM-SS [1]): 0.0006 µM
CC50 (CEM-SS [2]): 43 µM

CCC(=O)Nc1c(O)ncc(C)c1Sc1cc(C)cc(C)c1
SI [3]: >2
IC50 (CEM-SS [1]): 41.4 µM

CCOCn1c(Cc2cc(C)cc(C)c2)c(CC)c(=O)[nH]c1=O
SI [3]: 130000
IC50 (CEM-SS [1]): 0.0016 µM
CC50 (CEM-SS [2]): 207 µM

CCc1c(C)nc(O)c(N)c1Cc1cc(C)cc(C)c1
IC50 [4]: 0.13 µM
CC50 [5]: > 10 µM
IC50 [6]: 1 µM
CC50 [8]: > 10 µM
SI [16]: > 10
IC50 [9]: 0.1 µM
SI [3]: >588
IC50 [10]: 4.35 µM
IC50 (CEM-SS [1]): 0.017 µM
CC50 [11]: > 10 µM
CC50 (MT4 [12]): > 10 µM
CC50 (CEM-SS [2]): > 10 µM
CC50 (MT4 [13]): > 10 µM
IC50 [14]: > 10 µM
IC50 [17]: 0.31 µM
IC50 ([17]; Human immunodeficiency virus 1): 0.5 µM
CC50 [15]: > 10 µM

CCc1c(C)nc(O)c(N)c1C(O)c1cc(C)cc(C)c1 (stereo unspecified)
IC50 [4]: 0.18 µM
CC50 [5]: > 10 µM
IC50 [6]: 4.5 µM
SI [7]: >2
CC50 [8]: > 10 µM
SI [3]: >10
IC50 [10]: 0.42 µM
IC50 (CEM-SS [1]): 1 µM
CC50 [11]: > 10 µM
CC50 (MT4 [12]): 10 µM
CC50 (CEM-SS [2]): > 10 µM
CC50 (MT4 [13]): > 10 µM
IC50 [14]: > 10 µM
IC50 [17]: 3.4 µM and 0.69 µM
CC50 [15]: > 10 µM

CCc1c(C)[nH]c(=O)c(NC)c1Cc1cc(C)cc(C)c1
IC50 [4]: 0.72 µM
CC50 [5]: > 10 µM
IC50 [6]: 1.7 µM
SI [7]: >5.5 and >10
CC50 [8]: > 10 µM
SI [3]: >333
IC50 [10]: 0.076 µM
IC50 (CEM-SS [1]): 0.03 µM
CC50 [11]: > 10 µM
CC50 (MT4 [12]): > 10 µM
CC50 (CEM-SS [2]): > 10 µM
CC50 (MT4 [13]): > 10 µM
IC50 [14]: > 10 µM
CC50 [15]: > 10 µM

CCc1c(C)nc(O)c(NC(C)=O)c1Sc1cc(C)cc(C)c1
SI [3]: 1600
IC50 (CEM-SS [1]): 0.05 µM

CCc1c(C)nc(OC)c2c1C(c1cc(C)cc(C)c1)OC(O)(C(C)(C)C)N2 (stereo unspecified)
SI [3]: >2
IC50 (CEM-SS [1]): 4.2 µM
CC50 (CEM-SS [2]): > 10 µM

CCc1c(C)nc(OC)c(NC(=O)C(C)(C)C)c1C(O)c1cc(C)cc(C)c1 (stereo unspecified)
IC50 (CEM-SS [1]): > 1 µM
CC50 (CEM-SS [2]): > 1 µM

CCc1c(C)nc(O)c(NC(=O)CNC(=O)OC(C)(C)C)c1Cc1cc(C)cc(C)c1
SI [3]: 12
IC50 (CEM-SS [1]): 6.7 µM
CC50 (CEM-SS [2]): 86 µM

CCc1c(C)nc(OC)c(NC(=O)C(C)(C)C)c1Cc1ccccc1
IC50 (CEM-SS [1]): > 1 µM
CC50 (CEM-SS [2]): > 1 µM

CCc1c(C)nc(OC)c(NC(C)=O)c1C(C)(OC(C)=O)c1cc(C)cc(C)c1 (stereo unspecified)
SI [3]: >4
IC50 (CEM-SS [1]): 2.5 µM
CC50 (CEM-SS [2]): > 10 µM

CCc1cc(NC(=O)C(C)(C)C)c(OC)nc1C
IC50 (CEM-SS [1]): > 100 µM
CC50 (CEM-SS [2]): > 100 µM
